Screening data as filed in PubChem.
WT yeast gro inh = growth inhibition of WT yeast, mitochondrial fusion screen | mitochondrial fusion phenotypic screen, WT strain | 2.1% of 190,000 active | AID 1362 | inhibition, % at 10 µM; in the data active means inhibition above about 58%; tested in S. cerevisiae
Lmaj promast = inhibitors of Leishmania major promastigote growth | Leishmania major promastigotes, resazurin fluorescence viability | inhibition, % at 10 µM | 9% of 200,000 active; in the data active means inhibition above about 50%;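 further: promastigotes grown with compound for 44 hours at 28 °C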
ABCB1 inh = human ABCB1 inhibition, ABCG2 as counter-screen; P08183; CCRF-Adr cells, JC-1 efflux, flow cytometry; inhibition, % at 6.6 µM; AID 1326; 0.067% of 190,000 active; in the data active means inhibition above about 40%;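 further: 0% = vehicle and 100% = reference inhibitor; higher value means more JC-1 retained so stronger ABCB1 efflux block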
ABCG2 inh = human ABCG2 inhibition, ABCB1 as counter-screen | IgMXP3 cells, JC-1 efflux, flow cytometry | inhibition, % at 6.6 µM | 0.1% of 190,000 active | AID 1325;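 active means inhibition above 80%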;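 further: 0% = DMSO and 100% = nicardipine control wells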
Target sequence (Q9UNQ0 whole entry, looked up): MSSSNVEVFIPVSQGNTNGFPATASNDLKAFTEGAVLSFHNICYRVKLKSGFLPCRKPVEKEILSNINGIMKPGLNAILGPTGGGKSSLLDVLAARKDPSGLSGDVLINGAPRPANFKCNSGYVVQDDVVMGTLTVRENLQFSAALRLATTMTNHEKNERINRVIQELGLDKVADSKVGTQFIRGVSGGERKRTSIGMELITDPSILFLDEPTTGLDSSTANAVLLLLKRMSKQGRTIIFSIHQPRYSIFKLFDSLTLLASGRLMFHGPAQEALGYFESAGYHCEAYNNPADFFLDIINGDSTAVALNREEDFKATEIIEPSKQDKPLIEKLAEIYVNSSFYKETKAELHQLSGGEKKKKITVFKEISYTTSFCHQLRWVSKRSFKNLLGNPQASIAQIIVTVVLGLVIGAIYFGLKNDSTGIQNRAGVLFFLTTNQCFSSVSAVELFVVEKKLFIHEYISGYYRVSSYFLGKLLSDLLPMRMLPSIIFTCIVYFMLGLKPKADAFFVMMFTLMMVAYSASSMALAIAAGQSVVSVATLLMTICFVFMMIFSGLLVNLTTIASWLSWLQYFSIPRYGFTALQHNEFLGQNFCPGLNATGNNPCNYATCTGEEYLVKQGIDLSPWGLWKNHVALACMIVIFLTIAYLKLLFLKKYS
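Read-out basis: Efflux inhibition in percent versus controls | Test system: ABCG2 IgMXP3 and barcoded ABCB1 CCRF-Adr cell mix | Quantity: 3 million cells/mL in well | Schedule: 10 min at 25 °C | Control set: Nicardipine as high control, DMSO as low control | Reagent: JC-1 as fluorescent efflux pump substrate | Signal: Flow cytometry of retained JC-1 fluorescence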
RAM network inh = inhibitors of the yeast RAM network; S. cerevisiae dse1pr::URA3 reporter, 5-FOA growth OD615, 2 d; analog-sensitive cbk1-as2 kinase mutant strain; 1.8% of 190,000 active; inhibition, % at 50 µM;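 active means inhibition above a set limit, 3 SD over mean compound inhibition, cut at about 8.4% in these data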;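 further: 0% = DMSO-only wells with no growth and 100% = 10 µM 1-NA-PP1 full growth; inhibition rescues growth on 5-FOA so higher OD means more RAM inhibition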
An asterisk follows results filed as active; x = no result shown. Shown are actives, neighbours in structure and some others; about 12% of the full set was active somewhere.

SMILES	WT yeast gro inh	Lmaj promast	ABCB1 inh	ABCG2 inh	RAM network inh
CN(C)S(=O)(=O)c1cc(NC(=O)CN2CCNC(=O)C2)ccc1Cl	-5.4	59.9*	0.7	-8.8	-0.3
Cc1ccnc(N/N=C/c2ccccc2)n1	2.0	-6.1	-0.4	-0.2	-0.4
COc1ccc(NC(=S)NCCSc2ccc(C)cc2)c(OC)c1	x	17.2	x	x	x
Cc1ccsc1CN1CCC(C(=O)NCc2ccccc2Cl)CC1	-3.0	91.7*	x	-0.1	1.5
Fc1ccc(F)c(C2=NNC(=Nc3ccccc3F)SC2)c1	63.2*	-2.5	-0.2	-0.7	1.3
CCN(CC)CCCNC(=O)c1ccc(N2CCCCC2)c(NS(=O)(=O)c2ccc(C)cc2)c1	-11.1	98.9*	0.1	-0.1	2.4
O=C(c1cnn2c(C(F)F)cc(-c3ccccc3)nc12)N1CCc2ccccc2C1	77.9*	37.8	-0.8	-2.5	2.4
COc1cccc(OC)c1OCCNCCO	-10.4	11.1	0.2	0.3	-1.1
Cc1ccc(-c2ccnc3nc(-n4cccc4)nn23)o1	-9.5	4.0	0.2	4.9	0.1
Cc1cc(NC(=O)CSc2nc3cc(Cl)ccc3s2)no1	8.1	-4.9	-0.2	-1.0	3.9
COc1cccc(N2CCN(C3CCCC(C)C3)CC2)c1 (centres undefined)	-21.8	69.2*	0.2	0.5	0.0
Cc1cc(C)c(S(=O)(=O)c2ccccc2C)c(N(C)C)n1	-2.3	-0.9	0.1	0.5	1.5
NC(=S)N/N=C\c1ccccc1OCc1ccccc1	54.1	67.9*	-0.4	-0.9	-0.8
CCOC(=O)C1=C(CSc2nc3ccccc3s2)NC(=O)NC1c1ccc(OC)cc1 (centres undefined)	32.4	61.9*	8.5	28.1	4.3
CCCCNC(=O)CSc1nnc(-c2c[nH]c3ccccc23)n1CC1CCCO1 (centres undefined)	-3.0	-21.4	0.3	3.1	-0.1
CCOc1ccccc1NC(=O)CSc1nnc(-c2ccccc2Cl)n1Cc1ccco1	-4.4	51.0*	2.7	10.8	1.5
O=S(=O)(c1ccc(-c2csc(-c3cccnc3)n2)cc1)N1CCOCC1	13.6	68.4*	0.5	2.0	2.0
COc1ccc(-c2csc(NC(=O)c3ccc(S(=O)(=O)N4CCc5ccccc5C4)cc3)n2)c(OC)c1	-13.8	90.5*	-2.2	-6.0	2.4
CCOc1ccc(C(=O)NCc2ccccc2)cc1Br	20.5	-2.8	0.4	7.4	0.9
C/C(=N\N=C(/N)SC1CC(=O)N(c2ccc(Br)cc2)C1=O)c1cccs1 (centres undefined)	64.9*	99.9*	-0.3	-1.0	3.8
CCOc1ccc(S(=O)(=O)N(C)CCO)cc1-c1nc2c(C(C)(C)C)nn(C)c2c(=O)[nH]1	18.6	31.0	1.9	1.0	2.8
CC(=O)c1ccc(NC(=S)NC(C)c2ccc(Cl)cc2Cl)cc1 (centres undefined)	83.9*	10.4	0.0	0.4	3.6
Cc1ccc(NC(=S)NCCSc2ccc(Cl)cc2)c(C)c1	73.3*	19.2	-0.4	-0.7	10.9*
Cc1nnc(N/N=C\c2ccc(-c3ccccc3[N+](=O)[O-])o2)n1N	-5.9	58.1*	0.6	11.4	1.1
O=C1CC(N2CCN(Cc3ccccc3)CC2)C(=O)N1CCc1ccccc1 (centres undefined)	2.1	88.4*	0.9	2.0	0.0
SMILES	WT yeast gro inh	Lmaj promast	ABCB1 inh	ABCG2 inh	RAM network inh
O=c1c(Cc2c(F)cccc2Cl)c(O)ccn1CCc1c[nH]c2ccccc12	-0.7	10.4	0.7	1.4	3.7
O=c1[nH]cnc2c1N=C(c1cccc([N+](=O)[O-])c1)CC(c1ccccc1)N2 (centres undefined)	4.1	-7.7	0.1	0.4	0.6
COc1ccccc1-c1cc2nc(C)c(CCC(=O)NCc3ccco3)c(C)n2n1	13.9	0.5	0.1	1.4	0.7
COc1ccc(-c2cc(=O)[nH]c(=O)[nH]2)cc1	-4.8	-3.5	-0.1	-2.3	-0.2
CC(=O)N1c2ccccc2NC2=C(C(=O)CC(C)(C)C2)C1c1cccn1C (centres undefined)	1.7	-3.7	2.1	6.0	-1.7
CC(C)N(CCNCc1nnc(-c2ccccc2)o1)C(C)C	-11.6	-2.1	-0.1	-0.7	-0.9
COc1cc(C(=O)Nc2ccc(S(=O)(=O)N(C)c3ccccc3)cc2)cc(OC)c1OC	-6.4	9.7	-0.1	-2.0	8.2
COc1ccc(CCC(C)NCC2CCCCC2)cc1 (centres undefined)	2.9	86.6*	0.5	1.3	-0.4
CCOc1ccc(S(=O)(=O)NC2CCCCCC2)cc1	-5.8	-3.1	0.6	1.7	0.1
COc1ccc(Nc2ccccc2N)cc1	26.3	92.1*	-0.3	-1.9	1.0
CC(C)N(C(=O)C[n+]1ccsc1N)c1ccccc1	4.2	-2.0	0.4	8.3	2.1
COc1cc(CNCCSc2nnnn2C)cc(Br)c1OCc1ccccc1	32.8	56.2*	7.5	33.2	-0.9
O=C1CC(N2CCN(c3ccccc3)CC2)C(=O)N1CCc1ccccc1 (centres undefined)	2.1	-7.3	0.3	1.2	0.8
O=C(NCc1ccccc1)c1cccc(COc2ccc(Cl)cc2)c1	49.5	11.8	1.2	4.4	4.5
O=C(Cn1cnc([N+](=O)[O-])n1)N/N=C/c1cc(Cl)ccc1O	-5.9	100.2*	0.9	2.2	-1.6
Cc1ccc(C(=O)Nc2cccnc2)cc1NC(=O)c1ccco1	-11.3	6.3	0.6	10.4	0.7
C(/CCc1ccccc1)=N\Nc1nc2ccccc2[nH]1	-0.6	67.2*	0.1	2.0	0.9
O=C(O)C1Cc2ccccc2CN1C(=O)CSc1nnc2ccccn12 (centres undefined)	-10.5	-4.1	0.3	0.1	-1.0
Clc1ccc(CNCCC2=CCCCC2)cc1	-16.2	89.8*	0.7	2.1	-0.1
Cc1ccc(C(=O)N/N=C/c2ccc(-c3ccccc3[N+](=O)[O-])o2)cn1	-1.6	72.2*	0.2	0.9	0.5
CCNS(=O)(=O)c1ccc(NC(=O)c2ccc(Cn3cc(Br)cn3)o2)cc1	-10.1	4.8	0.1	0.4	1.1
O=C(/C=C/c1ccccc1Cl)c1ccccc(=O)c1O	-16.7	100.3*	-0.7	-2.6	1.2
CCN(CC)c1ccc2cc(C(=O)NNC(=O)c3ccc(S(=O)(=O)N4CCCCC4)cc3)c(=O)oc2c1	0.9	91.7*	-2.1	-12.3	4.0
CC(C)N(CCO)C(=O)CCc1nnc(Cc2cccc(C(F)(F)F)c2)o1	9.1	-4.0	1.1	3.5	2.5
O=C(c1cnn2c(C(F)(F)F)cc(-c3ccccc3)nc12)N1CCCc2ccccc21	2.8	0.4	0.4	4.3	6.7
CCCOc1ccc(C(=O)Nc2nc(C)c(Cc3ccc4c(c3)OCO4)s2)cc1	3.1	63.7*	x	3.1	6.0
